We go through 37 sequences from the array DNA melting data of Ke et al. (doi:10.1101/2024.01.08.574731).

A short description of series [1]: melting temperature; fluorescence melt of hairpins on a sequencing array, two-state fit, raised by 9.35 °C to match UV melts. The note with it: sodium 0.088 M. The method, boiled down:
(§1)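 Folding enthalpy and melting temperature come from bootstrapped two-state fits to Cy3 fluorescence of library hairpins carrying annealed Cy3 and quencher oligos on a sequenced MiSeq flow cell. Imaging was done in 50 mM Na-HEPES pH 8.0, 25 mM NaCl, stepping by 2.5 °C up to 60 °C, and signals were normalised to pre-quench Cy3 and to control constructs. Results of four replicates were combined by inverse variance, and fitted temperatures were raised by 9.35 °C to match UV melts.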

A short description of series [2]: folding enthalpy; higher = less favourable; fluorescence melt of hairpins on a sequencing array, two-state fit. Particulars: sodium 0.088 M. A digest of the protocol: as §1

With GCTGCTCGAAAGAGAAGC (((.(((....))).))), the Tm in series [1] came out at 55.5 °C. For the same sequence, the folding enthalpy in series [2] is -37.6 kcal/mol.
For the sequence GTCGATTCGAAAGAAGAC (((..(((....)))))), the Tm in series [1] was found to be 29.7 °C. The folding enthalpy in series [2] is -13 kcal/mol.
The like results for GCCGACGAAAGTCTTGGC ((((((....)))..))) were, in that order, 48.1 °C and -23.2 kcal/mol.
Turning to GCGTGCGAAAGCAACCGC ((((((....)))..))), the Tm in series [1] is 53.7 °C. In series [2], the folding enthalpy is -18.6 kcal/mol.
Regarding GTGGGCCGAAAGGCTCAC (((.(((....))).))), the Tm in series [1] came to 69.2 °C. In addition, the folding enthalpy in series [2] was -29.6 kcal/mol.
For the sequence GCTACACGAAAGTGAGC (((.(((....)))))), in series [1], the Tm came to 49.4 °C. The folding enthalpy in series [2] is -19.2 kcal/mol.
On to GATCCTTCCAAGGATC ((((((....)))))), for which, in series [1], the Tm was 55.3 °C. The folding enthalpy in series [2] was -47 kcal/mol.
The like results for GTGGGTGGAAACGTCCAC ((((..(....)..)))) were, in that order, 46 °C and -18.8 kcal/mol.
Consider GGTGTGCCGAAAGGCACC (((..(((....)))))), for which the Tm in series [1] is 49.7 °C. In addition, the folding enthalpy in series [2] is -7.6 kcal/mol.
The like results for GGTGTGGGAAACCGCACC ((((.((....)).)))) were, in that order, 60.4 °C and -42.9 kcal/mol.
The like results for GATCGTCCAACGATC ((((((...)))))) were, in that order, 55.6 °C and -39.4 kcal/mol.
Consider GTCCCATCGAAAGATGAC (((..(((....)))))), for which the Tm in series [1] came to 25.9 °C. Moreover, the folding enthalpy in series [2] was -12 kcal/mol.
For GCCCACGGAAACGTGGAC (.(((((....))))).), in series [1], the Tm came to 50.6 °C. Besides, in series [2], the folding enthalpy is -14.1 kcal/mol.
In the same order, the values of AACACGAAAGTGTT (((((....))))) are 56.8 °C and -18.9 kcal/mol.
In the case of GATCCCATCGGGGATC ((((((....)))))), in series [1], the Tm worked out at 59.9 °C. Moreover, in series [2], the folding enthalpy is -31.1 kcal/mol.
The like results for GTAAATACGAAAGTATAC (((..(((....)))))) were, in that order, 25 °C and -9.48 kcal/mol.
The like results for GGGAGCGAAAGCTGGCCC ((((((....)))..))) were, in that order, 39.8 °C and -14 kcal/mol.
For GATTCTGGAAACAGGATC (((.(((....))).))), in series [1], the Tm came out at 42.7 °C. In series [2], the folding enthalpy is -37.1 kcal/mol.
Consider GGTGTTGGAAACGATACC (((.(.(....).).))), for which, in series [1], the Tm came out at 33.2 °C. Besides, the folding enthalpy in series [2] was -14.2 kcal/mol.
In the same order, the values of GATCGATCTATCGATC ((((((....)))))) are 56.3 °C and -42.5 kcal/mol.
On to GGATACCGAAAGGTTCC (((.(((....)))))), for which, in series [1], the Tm was determined as 49.3 °C. Moreover, the folding enthalpy in series [2] was -25.6 kcal/mol.
The like results for GATCAAACGCTTGATC ((((((....)))))) were, in that order, 41.5 °C and -29.5 kcal/mol.
The like results for GCAGAGCGAAAGCCATGC (((..((....))..))) were, in that order, 45.7 °C and -18.9 kcal/mol.
In the same order, the values of GATCTGACTGCAGATC ((((((....)))))) are 47 °C and -23.7 kcal/mol.
In the case of GGCTCCGCGAAAGCGGCC (((..(((....)))))), the Tm in series [1] was 41.4 °C. Moreover, the folding enthalpy in series [2] is -8.55 kcal/mol.
Take GATCTAGTACTAGATC ((((((....)))))): the Tm in series [1] was 48.7 °C. In series [2], the folding enthalpy was -51.4 kcal/mol.
In the same order, the values of GATTAAGGAAACTTGATC (((.(((....))).))) are 30.3 °C and -26.6 kcal/mol.
The like results for GTGCACGAAAGTGCCAC ((((((....))).))) were, in that order, 54.5 °C and -8.14 kcal/mol.
In the same order, the values of GACGTGGGAAACCACGTC (((((((....))))))) are 68.8 °C and -37.1 kcal/mol.
GATCTGGAGCCAGATC ((((((....)))))): in series [1], the Tm amounted to 49.5 °C. Also, in series [2], the folding enthalpy is -37.6 kcal/mol.
In the same order, the values of GCGTATGCGAAAGCACGC (((..(((....)))))) are 53.1 °C and -20.9 kcal/mol.
In the same order, the values of GCAACAGGAAACCGTTGC (((((.(....).))))) are 50.4 °C and -43.8 kcal/mol.
As to GATCCATGGTGGATC ((((((...)))))), the Tm in series [1] is 50.6 °C. In addition, the folding enthalpy in series [2] was -36 kcal/mol.
In the same order, the values of GTGAGCGAAAGCTCCCAC ((((((....)))..))) are 36.4 °C and -8.27 kcal/mol.
In the same order, the values of GAGCAGGCGAAAGCCCTC (((..(((....)))))) are 31.7 °C and -9.52 kcal/mol.
On to GTGGACGCGAAAGCGCAC (((..(((....)))))), for which, in series [1], the Tm came out at 47.8 °C. Further, the folding enthalpy in series [2] was -15.4 kcal/mol.
In the same order, the values of GATCGAGAGATCGATC ((((((....)))))) are 54.7 °C and -25.6 kcal/mol.
